From ChEMBL document CHEMBL3286213, “Exploration of the dihydropyrimidine scaffold for the development of new potential anti-inflammatory agents blocking prostaglandin E₂ synthase-1 enzyme (mPGES-1)” (Eur J Med Chem, 2014)
Calls of active or inactive are those of the source. The calls are words filed in the database; no cut-off is given here.

Tests used:
[1] = Retention time of the compound by RP-HPLC analysis; format: physicochemical
Method in brief: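 RP-HPLC with eluent A 0.1% TFA in water and eluent B 0.1% TFA in CH3CN, detection at 280 nm.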

Prostaglandin E synthase = biological target: T1, Prostaglandin E synthase (Homo sapiens, UniProt O14684); experiment: Inhibition of mPGES-1 in interleukin-1 beta-stimulated human A549 cell microsomes assessed as reduction in PGE2 production using PGH2 as substrate treated for 15 mins prior to substrate addition measured after 1 min by RP-HPLC analysis
T1 sequence (O14684 whole entry): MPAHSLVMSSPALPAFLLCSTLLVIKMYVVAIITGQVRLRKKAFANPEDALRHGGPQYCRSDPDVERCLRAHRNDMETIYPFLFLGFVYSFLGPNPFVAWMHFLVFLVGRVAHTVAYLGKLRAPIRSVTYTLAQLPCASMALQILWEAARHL
Method in brief: (§1)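 Diluted in 0.1 M potassium phosphate pH 7.4 with 2.5 mM GSH. Compound or vehicle 15 min at 4 °C, then PGH2 added, 1 min. Stopped with FeCl2/citric acid plus 11β-PGE2 internal standard. PGE2 by SPE and RP-HPLC. Mean ± SE.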

[2] = biological target: T2, Prostaglandin E synthase (Homo sapiens) (UniProt O14684); experiment: Inhibition of mPGES-1 in interleukin-1 beta-stimulated human A549 cell microsomes assessed as reduction in PGE2 production using PGH2 as substrate at <10 uM treated for 15 mins prior to substrate addition measured after 1 min by RP-HPLC analysis; method in brief: as §1
T2 sequence (whole entry): T1 sequence (O14684 whole entry)

[3] = biological target: T2, Prostaglandin E synthase (Homo sapiens); experiment: Inhibition of mPGES-1 in interleukin-1 beta-stimulated human A549 cell microsomes assessed as reduction in PGE2 production using PGH2 as substrate at 10 uM treated for 15 mins prior to substrate addition measured after 1 min by RP-HPLC analysis; method in brief: as §1

Compound | Retention_time [1] | IC50 (Prostaglandin E synthase) | inhibition [2] | inhibition [3]
CCOC(=O)C1=C(C(=O)c2ccc(OC)cc2)[C@H](c2ccc(-c3cccc(C(F)(F)F)c3)o2)NC(=O)N1C | 30.3 min | 7.56 µM |  | 
CCOC(=O)C1=C(C(=O)c2ccc(OC)cc2)[C@H](c2coc3c(Br)cc(Br)cc3c2=O)NC(=O)N1 | 26.4 min |  | inactive | 
CCOC(=O)C1=C(C)N(C)C(=O)NC1c1ccc(-c2cccc(C(F)(F)F)c2)o1 (configuration not stated) | 26.7 min |  | inactive | 

The next lines start with the values.

Retention_time [1] | IC50 (Prostaglandin E synthase) | inhibition [2] | inhibition [3] | Compound
22.9 min |  | inactive |  | CCOC(=O)C1=C(C(=O)c2ccc(OC)cc2)C(c2cccc(OCC)c2)NC(=O)N1 (configuration not stated)
20.8 min |  | inactive |  | CCOC(=O)C1=C(C(=O)c2ccc(OC)cc2)[C@H](c2cccc(-c3ccc(C#N)cc3)n2)NC(=O)N1
34.2 min | 4.16 µM |  |  | CCOC(=O)C1=C(C(=O)c2ccc(OC)cc2)[C@H](c2ccc(-c3cccc(C(F)(F)F)c3)o2)NC(=O)N1
24.7 min |  | inactive |  | CCOC(=O)C1=C(C(=O)c2ccc(OC)cc2)C(c2cccc(C=O)c2)NC(=O)N1 (configuration not stated)
32.3 min | > 30 µM |  | 37% | CCOC(=O)C1=C(C(=O)c2ccc(OC)cc2)C(c2ccc(-c3cccc(C(F)(F)F)c3)o2)NC(=S)N1 (configuration not stated)
